# Laboratory results taken from ChEMBL document CHEMBL3271979, “Inhibition of solid tumors by nitrosoureas. 1. Lewis lung carcinoma” (1977).
# The source made the active and inactive calls. The calls are words filed in the database; no cut-off is given here.
# How the values were obtained:
# Mus musculus [1] = assay: Antitumor activity against mouse advanced Lewis lung carcinoma allografted in ip dosed BDF1 mouse assessed as disease cure administered as single dose on day 6 or 7 post-tumor implantation; type: functional, organism-based
# Method in brief: (§1)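 BDF1 mice (C57Blk/6 × DBA/2) implanted sc by trocar with Lewis lung tumor fragments of about 40 mg, taken only from bacteriologically sterile donor tumors. Mice bearing tumors of about 400 mg (day 6-7) were selected. Each received a single ip dose on day 7, at or below the LD10 in normal mice. Groups were of 10 mice. Tumor weight was taken from calipers as w = ab²/2, measured at least twice weekly. Matched non-tumor mice served as toxicity controls.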
# Mus musculus [2] = assay: Antitumor activity against mouse advanced Lewis lung carcinoma allografted in BDF1 mouse assessed as disease cure at 52 mg/kg, ip administered as single dose on 7th day post-tumor implantation measured for 80 days post-drug treatment; type: functional, organism-based; parameters: dose 52 mg/kg; method in brief: as §1
# Mus musculus [3] = assay: Antitumor activity against mouse advanced Lewis lung carcinoma allografted in ip dosed BDF1 mouse assessed as complete regression of established tumor administered as single dose on day 6 or 7 post-tumor implantation; type: functional, organism-based; method in brief: as §1
# [4] = Antitumor activity against mouse advanced Lewis lung carcinoma allografted in BDF1 mouse assessed as increase in host life span at 52 mg/kg, ip administered as single dose on 7th day post-tumor implantation; type: functional; conditions: route intraperitoneal
# Method in brief: (§2)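 BDF1 mice (C57Blk/6 × DBA/2) implanted sc by trocar with about 40 mg Lewis lung tumor fragments from bacteriologically sterile donors. Advanced-disease groups held tumors of about 400 mg by day 6-7, sized by caliper (w = ab²/2). Single ip injection on day 7, in water or saline vehicle, at or below the LD10 in normal mice. Tumors measured at least twice weekly.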
# [5] = Antitumor activity against mouse advanced Lewis lung carcinoma allografted in ip dosed BDF1 mouse assessed as increase in host lifespan administered as single dose on day 6 or 7 post-tumor implantation; type: functional
# Method in brief: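 Advanced Lewis lung model: about 40 mg fragments implanted sc by trocar into BDF1 mice, and mice with tumors of about 400 mg (day 6-7) selected. Tumor weight from calipers, w = ab²/2. Agent given as one ip dose in distilled water or physiological saline. Nontumor-bearing mice received matching doses as toxicity controls.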
# [6] = Antitumor activity against mouse advanced Lewis lung carcinoma allografted in BDF1 mouse assessed as increase in host life span at 27 mg/kg, ip administered as single dose on 7th day post-tumor implantation; type: functional; conditions: route intraperitoneal; method in brief: as §2
# Mus musculus [7] = assay: Antitumor activity against mouse advanced Lewis lung carcinoma allografted in BDF1 mouse assessed as disease cure at 27 mg/kg, ip administered as single dose on 7th day post-tumor implantation measured for 80 days post-drug treatment; type: functional, organism-based; parameters: dose 27 mg/kg; method in brief: as §1
# Mus musculus [8] = assay: Antitumor activity against mouse advanced Lewis lung carcinoma allografted in BDF1 mouse assessed as complete regression of established tumor at 27 mg/kg, ip administered as single dose on 7th day post-tumor implantation; type: functional, organism-based; parameters: dose 27 mg/kg; method in brief: as §1
# Mus musculus [9] = assay: Antitumor activity against mouse advanced Lewis lung carcinoma allografted in BDF1 mouse assessed as complete regression of established tumor at 41 mg/kg, ip administered as single dose on 7th day post-tumor implantation; type: functional, organism-based; parameters: dose 41 mg/kg; method in brief: as §1
# Mus musculus [10] = assay: Antitumor activity against mouse advanced Lewis lung carcinoma allografted in BDF1 mouse assessed as disease cure at 41 mg/kg, ip administered as single dose on 7th day post-tumor implantation measured for 80 days post-drug treatment; type: functional, organism-based; parameters: dose 41 mg/kg; method in brief: as §1
# [11] = Antitumor activity against mouse advanced Lewis lung carcinoma allografted in BDF1 mouse assessed as increase in host life span at 41 mg/kg, ip administered as single dose on 7th day post-tumor implantation; type: functional; conditions: route intraperitoneal; method in brief: as §2
# [12] = Antitumor activity against mouse advanced Lewis lung carcinoma allografted in BDF1 mouse assessed as increase in host life span at 67 mg/kg, ip administered as single dose on 7th day post-tumor implantation; type: functional; conditions: route intraperitoneal; method in brief: as §2
# Mus musculus [13] = assay: Antitumor activity against mouse advanced Lewis lung carcinoma allografted in BDF1 mouse assessed as disease cure at 67 mg/kg, ip administered as single dose on 7th day post-tumor implantation measured for 80 days post-drug treatment; type: functional, organism-based; parameters: dose 67 mg/kg; method in brief: as §1
SMILES,Activity (Mus musculus [1]),Activity (Mus musculus [2]),inhibition (Mus musculus [3]),ILS at 52 mg/kg [4],ILS [5],ILS at 27 mg/kg [6],Activity (Mus musculus [7]),inhibition (Mus musculus [8]),inhibition (Mus musculus [9]),Activity (Mus musculus [10]),ILS at 41 mg/kg [11],ILS at 67 mg/kg [12],Activity (Mus musculus [13])
CC1(C)CCC(NC(=O)N(CCF)N=O)CC1,inactive,inactive,Active,100%,,,,,,,,,
O=NN(CCF)C(=O)NC1CSCSC1,inactive,,inactive,,>25%,40%,inactive,inactive,inactive,inactive,21%,,
CC[C@H]1CC[C@H](NC(=O)N(CCCl)N=O)CC1,inactive,,Active,,,,,,,,,17%,inactive
